Data set [1] deals with Leishmania mexicana. The following applies: MHOM/BZ/61/M379.
The subject of data set [2] is Trypanosoma cruzi. Put plainly: Antimicrobial activity against bloodstream trypomastigote stage of Trypanosoma cruzi NINOA after 24 hrs by Brener method. The data set is classed as functional.
The test system of data set [3] is Plasmodium berghei. Nature of the data set: Antiplasmodial activity against Plasmodium berghei infected in CD1 mouse assessed as survival time at 50 mg/kg, po administered for 4 days measured on day 4 relative to vehicle-treated control. The data set is classed as functional. An outline of the steps:
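P. berghei ANKA was passaged by ip injection of 0.2 mL saline-diluted blood from donor mice at about 30% parasitaemia until the infection was stable. In a 4-day suppression test, mice received 50 mg/kg orally every 24 h on days 0–4 post-inoculation (n = 5, in duplicate), with 0.2 mL Arabic gum orally as control. Survival time was recorded against untreated mice, and mice without parasitaemia on day 30 counted as cured.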

Data set [4] is described as follows: Antioxidant activity assessed as inhibition of ABTS free radical scavenging activity after 10 mins by spectrophotometry relative to control. The class given is physicochemical. An outline of the steps: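 ABTS (7 mM) and potassium persulfate (2.45 mM), final concentrations in water, mixed and kept in the dark at room temperature for 16 h to form ABTS radical cation. Diluted in water to A734 of 1.00. Compounds or Trolox standards added (final 0–20). Absorbance read 10 min after mixing. IC50 is 50% radical scavenging, relative uncertainty under five percent.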

For data set [5], the system named is Leishmania mexicana. Nature of the data set: Antimicrobial activity against Leishmania mexicana MHOM/BZ/61/M379 after 24 hrs by haemocytometry. The following applies: MHOM/BZ/61/M379, 24 h. The class given is functional.
The subject of data set [6] is Plasmodium berghei. Put plainly: Antiplasmodial activity against Plasmodium berghei infected in CD1 mouse assessed as reduction in parasitemia at 50 mg/kg, po administered for 4 days measured on day 4 relative to vehicle-treated control. The data set is classed as functional. Set-up: scale not given: the % may be the effect or the level left. An outline of the steps:
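P. berghei ANKA was passaged ip (0.2 mL saline-diluted blood) through groups of female CD1 mice until infection stabilized. Four-day suppression test: oral 50 mg/kg every 24 h on days 0–4 post-inoculation (n = 5, in duplicate). Vehicle control was 0.2 mL gum arabic orally. Parasitemia was read from tail blood on day 4 and inhibition calculated against the control group. Survival time was also recorded.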

Data set [7] can be described thus: Cytotoxicity against African green monkey Vero cells after 24 hrs by MTT assay. The class given is cell-based. The conditions noted are these: chlorocebus sabaeus. An outline of the steps:
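Confluent Vero cells were trypsinized and resuspended in MEM with 10% FBS, seeded in 96-well plates and held 24 h at 37 °C, 5% CO2. Compounds at various concentrations were added (DMSO control) for 24 h. MTT was added for 2 h, then SDS-HCl overnight at 24 °C. A540 was read and viability taken relative to control cells. Triplicate; CC50 derived.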
For orientation: Tetrazolium dyes change colour on reduction, which living cells bring about.

Data set [8] has as its system Trypanosoma cruzi. Put plainly: Antimicrobial activity against bloodstream trypomastigote stage of Trypanosoma cruzi INC-5 after 24 hrs by Brener method. The data set is classed as functional. The following applies: INC-5, 24 h.
The test system of data set [9] is Leishmania mexicana. Put plainly: Inhibition of DHFR in promastigote stage of Leishmania mexicana at 3 to 8 uM after 24 hrs in presence of folinic acid/folic acid/ferulic acid. An outline of the steps: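 L. mexicana MHOM/BZ/61/M379 promastigotes, 10^6 in log phase, were incubated with folinic acid, folic acid or ferulic acid at 20, 40, 60, 80 or 100. Cells were washed, resuspended in PBS and held 1 h at room temperature, then pelleted and resuspended in culture medium in 24-well plates. Compound was added and plates incubated 24 h. Percentage of living parasites was determined.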

Consider 18 molecules from ChEMBL document CHEMBL3414531, “Design, synthesis and biological evaluation of quinazoline derivatives as anti-trypanosomatid and anti-plasmodial agents” (Eur J Med Chem, 2015).

For orientation: LC50 means the concentration lethal to half of the exposed cells or organisms. In general, IC50 refers to the midpoint of a concentration-inhibition curve. As a reminder, the CC50 is the concentration at which the toxic effect on the cells reaches its halfway point.

Activity calls are given as the source filed them. The calls are words filed in the database; no cut-off is given here.

In the data set with Leishmania mexicana [1], MEGLUMINE ANTIMONATE showed a median lethal concentration (LC50) of 183 µM.

In the case of `Nc1nc(N)c2cc(NCc3ccc4c(c3)OCCO4)ccc2n1`, the LC50 in the data set with Trypanosoma cruzi [2] amounted to 66.5 µM; in the data set on Leishmania mexicana [5], 22.4 µM; in the data set on Trypanosoma cruzi [8], 72.5 µM. Further, the Survival with Plasmodium berghei [3] came to 11 days. Also, the IC50 in [4] is 6.29 µM. Moreover, the Activity with Plasmodium berghei [6] turned out to be 44.2%. Moreover, in data set [7], the CC50 at 24 h is over 200 µM.

Regarding `COc1ccc(CNc2ccc3nc(N)nc(N)c3c2)cc1`, the LC50 with Trypanosoma cruzi [2] stood at 32.7 µM; in the data set on Leishmania mexicana [5], 14.6 µM; in the data set with Trypanosoma cruzi [8], 155 µM. Also, in the data set with Plasmodium berghei [3], the Survival was 18 days. Besides, the IC50 in [4] was 5.72 µM. In addition, the Activity with Plasmodium berghei [6] was determined as 98.5%. The molecule also came in with a CC50 at 24 h in data set [7] of 147 µM.

Take `O=C(Cn1ccnc1[N+](=O)[O-])NCc1ccccc1` [BENZNIDAZOLE]: the figures for the LC50 in the data set on Trypanosoma cruzi [2] and in the data set on Trypanosoma cruzi [8] were 780 µM and 690 µM, respectively.

Consider `COc1ccc(CN(Cc2ccc(OC(F)(F)F)cc2)c2ccc3nc(N)nc(N)c3c2)cc1`, for which the LC50 stood at 17.8 µM with Trypanosoma cruzi [2], 8 µM in the data set with Leishmania mexicana [5] and 40.7 µM in the data set with Trypanosoma cruzi [8]. Also, the Survival with Plasmodium berghei [3] was found to be 21 days. Also, the half-maximal inhibitory concentration (IC50) in data set [4] worked out at 24.5 µM. For the same molecule, the Activity in the data set with Plasmodium berghei [6] is 95.2%. This molecule yielded a CC50 at 24 h in data set [7] of over 200 µM.

For the molecule `COc1ccc(CN(Cc2ccc(OC)cc2)c2ccc3nc(N)nc(N)c3c2)cc1`, the LC50 in the data set on Trypanosoma cruzi [2] was 62.6 µM; in the data set with Leishmania mexicana [5], 23.1 µM; in the data set with Trypanosoma cruzi [8] it was 46.5 µM. Besides, the Survival in the data set with Plasmodium berghei [3] was 7 days. Moreover, the IC50 in data set [4] is 114 µM. For the same molecule, the Activity with Plasmodium berghei [6] is reported as 0%. In data set [7], the CC50 at 24 h was over 200 µM.

Regarding `Cc1c(C)c2c(c(C)c1O)CCC(C)(C(=O)O)O2` (stereo not drawn) [TROLOX], the concentration for half-maximal inhibition (IC50) in [4] was 10.9 µM.

In the case of VITAMIN E, the 50% inhibitory concentration (IC50) in data set [4] turned out to be 14.8 µM.

Consider `Nc1nc(N)c2cc(NCc3ccc(OC(F)(F)F)cc3)ccc2n1`, for which the figures for the LC50 in the data set with Trypanosoma cruzi [2], in the data set with Leishmania mexicana [5] and with Trypanosoma cruzi [8] were 20.6 µM, 8.08 µM and 46.1 µM, respectively. The Survival in the data set on Plasmodium berghei [3] came out at 17 days. Moreover, the inhibition result in the data set with Leishmania mexicana [9] is “Active”. In data set [4], the IC50 came out at 4.75 µM. In addition, the Activity with Plasmodium berghei [6] is given as 99.9%. The CC50 at 24 h in [7] was found to be 182 µM.

Consider `CCc1nc(N)nc(N)c1-c1ccc(Cl)cc1` [PYRIMETHAMINE], for which the Survival in the data set on Plasmodium berghei [3] is over 23 days. The Activity with Plasmodium berghei [6] is 100%. This molecule also gave a CC50 at 24 h in [7] of 122 µM.

For the molecule `CCN(Cc1ccc(OC(F)(F)F)cc1)c1ccc2nc(N)nc(N)c2c1`, the LC50 in the data set with Trypanosoma cruzi [2] came out at 6.28 µM; in the data set on Leishmania mexicana [5], 3.06 µM; with Trypanosoma cruzi [8] it was 43.8 µM. Besides, the Survival in the data set with Plasmodium berghei [3] is over 23 days. Besides, in the data set on Leishmania mexicana [9], the inhibition entry is “Active”. Besides, the half-maximal inhibitory concentration (IC50) in data set [4] turned out to be 7.36 µM. Moreover, the Activity with Plasmodium berghei [6] is on record as 100%. The molecule also displayed a 50% cytotoxic concentration (CC50) at 24 h in data set [7] of over 200 µM.

Take `O=C1O[C@H]([C@@H](O)CO)C(O)=C1O` [ASCORBIC ACID]: in data set [4], the half-inhibitory concentration (IC50) stood at 11.2 µM.

For `COc1ccc(CNc2ccc3nc(NC(C)=O)nc(NC(C)=O)c3c2)cc1`, the LC50 with Trypanosoma cruzi [2] worked out at 197 µM; in the data set on Leishmania mexicana [5], 250 µM; in the data set with Trypanosoma cruzi [8], 509 µM. Further, the Survival in the data set on Plasmodium berghei [3] stood at 6 days. In data set [4], the IC50 worked out at 7.04 µM. Further, in the data set on Plasmodium berghei [6], the Activity was determined as 89.3%. Further, the CC50 at 24 h in data set [7] turned out to be 156 µM.

Take `Nc1nc(N)c2cc(N(Cc3ccc(OC(F)(F)F)cc3)Cc3ccc(OC(F)(F)F)cc3)ccc2n1`: the 50% lethal concentration (LC50) worked out at 35 µM with Trypanosoma cruzi [2], 4.93 µM in the data set with Leishmania mexicana [5] and 29.2 µM in the data set with Trypanosoma cruzi [8]. Moreover, in the data set on Plasmodium berghei [3], the Survival was 14 days. In addition, the IC50 in data set [4] stood at 33.9 µM. Further, the Activity in the data set on Plasmodium berghei [6] turned out to be 21%. In [7], this molecule displayed a CC50 at 24 h of over 200 µM.

On to `CCN(CC)CCCC(C)Nc1ccnc2cc(Cl)ccc12` (stereo not drawn) [CHLOROQUINE], for which the Survival in the data set with Plasmodium berghei [3] is over 23 days. The Activity in the data set with Plasmodium berghei [6] turned out to be 100%.

In turn, `CC1CS(=O)(=O)CCN1/N=C/c1ccc([N+](=O)[O-])o1` (stereo not drawn) [NIFURTIMOX] had a half-maximal cytotoxic concentration (CC50) at 24 h in data set [7] of 163 µM.

For the molecule `Nc1ccc2nc(N)nc(N)c2c1` [QUINAZOLINE-2,4,6-TRIAMINE], the IC50 in data set [4] worked out at 6.78 µM.

As to `CN(C)CCCOc1ccc(CNc2ccc3nc(N)nc(N)c3c2)cc1`, the LC50 with Trypanosoma cruzi [2] turned out to be 288 µM; in the data set with Leishmania mexicana [5], 65.4 µM; in the data set on Trypanosoma cruzi [8], 184 µM. The Survival in the data set with Plasmodium berghei [3] is 12 days. Further, in data set [4], the IC50 is 6.38 µM. For the same molecule, in the data set on Plasmodium berghei [6], the Activity worked out at 53.2%. Also, the 50% cytotoxic concentration (CC50) at 24 h in [7] was over 200 µM.
